Results published in ChEMBL document CHEMBL4033696, “Repurposing of Proton Pump Inhibitors as first identified small molecule inhibitors of endo-β-N-acetylglucosaminidase (ENGase) for the treatment of NGLY1 deficiency, a rare genetic disease” (Bioorg Med Chem Lett, 2017).
Activity calls are given as the source filed them. The calls are words filed in the database; no cut-off is given here. Residues, ends and D or L forms follow the SMILES beside them. *: point of attachment. Cbz = O=C(OCc1ccccc1)*

target: T1, Cytosolic endo-beta-N-acetylglucosaminidase (Homo sapiens) (UniProt Q8NFI3); assay: Inhibition of recombinant human C-MYC/DDK-tagged ENGase expressed in HEK293T cells at 100 uM using heat inactivated bovine ribonuclease B as substrate pretreated for 15 mins followed by substrate addition after 90 mins by SDS-PAGE analysis; conditions: HEK-293T
T1 sequence (whole entry): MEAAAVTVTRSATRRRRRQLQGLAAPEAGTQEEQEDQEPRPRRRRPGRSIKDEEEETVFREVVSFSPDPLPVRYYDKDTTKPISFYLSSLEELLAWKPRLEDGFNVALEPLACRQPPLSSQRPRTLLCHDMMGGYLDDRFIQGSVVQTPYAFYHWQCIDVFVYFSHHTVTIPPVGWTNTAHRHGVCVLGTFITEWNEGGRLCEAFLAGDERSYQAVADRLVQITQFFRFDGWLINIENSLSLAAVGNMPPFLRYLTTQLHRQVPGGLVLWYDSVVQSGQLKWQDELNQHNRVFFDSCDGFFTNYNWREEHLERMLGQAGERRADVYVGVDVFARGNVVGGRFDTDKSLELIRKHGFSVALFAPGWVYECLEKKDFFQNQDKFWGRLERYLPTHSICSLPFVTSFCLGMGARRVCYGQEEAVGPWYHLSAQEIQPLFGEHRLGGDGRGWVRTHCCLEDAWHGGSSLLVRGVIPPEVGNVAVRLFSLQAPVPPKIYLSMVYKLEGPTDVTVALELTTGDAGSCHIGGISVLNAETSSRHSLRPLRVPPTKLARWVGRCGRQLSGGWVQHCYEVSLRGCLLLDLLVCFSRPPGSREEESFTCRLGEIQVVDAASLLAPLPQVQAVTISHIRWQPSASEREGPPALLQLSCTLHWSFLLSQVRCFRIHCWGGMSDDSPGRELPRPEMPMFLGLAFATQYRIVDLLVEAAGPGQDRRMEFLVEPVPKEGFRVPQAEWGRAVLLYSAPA
Summary of the method: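 Recombinant human ENGase incubated with ribonuclease B substrate and test compound at 100 μM as a single-concentration screen. Reactions were then heat-inactivated and resolved on 12% SDS-PAGE as an electrophoretic mobility shift assay. Bands were stained with Coomassie blue R-250 and quantified by densitometry.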

Row | SMILES | inhibition
1 | CC(=O)Nc1nnc(S(N)(=O)=O)s1 | inactive
2 | CN1CCc2nc(C(=O)N[C@@H]3C[C@@H](C(=O)N(C)C)CC[C@@H]3NC(=O)C(=O)Nc3ccc(Cl)cn3)sc2C1 | inactive
3 | CC(C)C[C@H](NC(=O)CNC(=O)c1cc(Cl)ccc1Cl)B(O)O | inactive
4 | CCNC1=N[C@H]2[C@H](O)[C@@H](O)[C@H](CO)O[C@H]2S1 | inactive
5 | CNCC[C@@H](Oc1ccccc1C)c1ccccc1 | inactive
6 | N=C(N)NC(=O)Cc1c(Cl)cccc1Cl | inactive
7 | Clc1cccc(Cl)c1NC1=NCCN1 | inactive
8 | CC(C)C[C@@H](C=O)NC(=O)[C@H](CC(C)C)NC(=O)[C@H](CC(C)C)NC(=O)OCc1ccccc1 (Cbz-Leu-Leu-Leu-aldehyde) | inactive

target: T1, Cytosolic endo-beta-N-acetylglucosaminidase (Homo sapiens); assay: (§1) Inhibition of recombinant human C-MYC/DDK-tagged ENGase expressed in HEK293T cells using heat inactivated bovine ribonuclease B as substrate pretreated for 15 mins followed by substrate addition after 90 mins by SDS-PAGE analysis; conditions: HEK-293T
Summary of the method: (§2)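 Electrophoretic mobility shift assay: recombinant human ENGase with ribonuclease B and inhibitor at various concentrations, heat-inactivated, run on 12% SDS-PAGE, Coomassie R-250 staining, band densitometry. IC50 came either from 8-dose curves in three independent experiments or was estimated from four concentrations in two independent experiments.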

Row | SMILES | inhibition
9 | COc1ccc2[nH]c([S@@+]([O-])Cc3ncc(C)c(OC)c3C)nc2c1 | inactive
10 | COc1ccnc(C[S+]([O-])c2nc3cc(OC(F)F)ccc3[nH]2)c1OC (stereo not given) | inactive

target: T2, Cytosolic endo-beta-N-acetylglucosaminidase (Homo sapiens, UniProt Q8NFI3); assay: as §1; set-up: species or system HEK-293T; conditions: not given; summary of the method: as §2
T2 sequence (Q8NFI3 whole entry): T1 sequence (whole entry)

Row | SMILES | IC50
11 | COc1ccc2[nH]c([S+]([O-])Cc3ncc(C)c(OC)c3C)nc2c1 (stereo not given) [OMEPRAZOLE] | 25 µM
12 | Cc1c(OCC(F)(F)F)ccnc1C[S+]([O-])c1nc2ccccc2[nH]1 (stereo not given) [LANSOPRAZOLE] | 24.4 µM
13 | COCCCOc1ccnc(C[S+]([O-])c2nc3ccccc3[nH]2)c1C (stereo not given) [RABEPRAZOLE] | 4.47 µM
14 | Cc1c(OCC(F)(F)F)ccnc1C[S@@+]([O-])c1nc2ccccc2[nH]1 [DEXLANSOPRAZOLE] | 25 µM
15 | COc1ccc2[nH]c([S+]([O-])Cc3ncc(C)c(OC)c3C)nc2n1 (stereo not given) [TENATOPRAZOLE] | 20 µM
